Screens (PubChem)
PfHsp90 yeast 2 = growth inhibition of PfHsp90-expressing yeast, primary screen, antimalarial PfHsp90 inhibitor project, S. cerevisiae, BacTiter-Glo luminescence, single point, set 2; BacTiter-Glo ATP, 48 h; yeast lacking PDR1 and PDR3 efflux regulators; actives 0.32% (n = 310,000); inhibition, % at 9.4 µM;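 active = every replicate shows inhibition above about 80%, whatever the replicate mean, limit read from the data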;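 note: 0% = DMSO neutral controls and 100% = 20 µM radicicol positive controls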
T cruzi inh = inhibitors of intracellular T. cruzi growth, primary screen, luminescence, NIH3T3 host cells; actives 1.4% (n = 300,000); T. cruzi beta-gal in NIH3T3, 90 h; AID 1885, 2009; inhibition, % (test concentration not listed);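 active = mean inhibition across valid replicates above about 55%, limit read from the data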;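 note: signal also drops with host cell toxicity which is not excluded here; 0% = plate median of DMSO wells and 100% = zero luminescence signal; higher percent means less beta-gal luminescence so fewer parasites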
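compound dosing = single 50 nL compound addition per well in DMSO | material = NIH/3T3 host cells with β-galactosidase reporter T. cruzi | input = 5,000 host fibroblasts per well | timing = ≥90 h infection period, 3 h prior cell attachment | read-out basis = percent inhibition of parasite-derived β-gal signal | detection = GalScreen β-gal luminescence, detergent lysis, 60 min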
HIF act = HIF pathway transcriptional activators, primary screen, cell-based, U2OS HRE-luciferase, luminescence | activation, % at 7.5 µM (by protocol) | AID 1910, 2009 | U2OS HRE-luciferase reporter; normalized: DMSO 0%, desferrioxamine 100% | actives 0.32% (n = 300,000);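 active = mean activation of at least 10% of the iron chelator positive control signal, with at least half of replicates also reaching 10%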
SKKanGAS inh = S. pyogenes SKKanGAS growth inhibitors in kanamycin, primary screen, streptokinase expression inhibitor project, SKKanGAS strain, BacTiter-Glo luminescence; 6 h; inhibition, % at 7.5 µM; actives 1.3% (n = 300,000); AID 1662, 2009;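 active = mean replicate score, as percent of positive control median, at least 50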;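 note: strain carries kanamycin resistance gene driven by streptokinase promoter and grows in 40 µg/ml kanamycin; loss of luminescence reflects streptokinase promoter inhibition or plain growth inhibition; 0% = median of DMSO wells and 100% = positive control at its reference dose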
CSC inhib = cancer stem cell viability inhibitors, primary screen, luminescence. cancer stem cell-like cells viability. inhibition, % at 7.5 µM. actives 1.1% (n = 300,000). AID 2717, 2010; in the data active = inhibition above about 75%; tested in HMLE shEcad cells
Beta cell apopt = inhibitors of cytokine-induced beta cell apoptosis, primary screen, luminescence | actives 0.8% (n = 300,000) | INS-1E cytokine-induced death, ATP luminescence, 48 h; percent of positive-control rescue, neutral wells zero | protection from apoptosis, % (concentration not given with the values);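 active = Every replicate reaches about 75%, or at least half do and their mean reaches it too, limit read from the data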;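 note: 0% = cytokine-treated negative control wells and 100% = positive control rescue; higher means more ATP so stronger rescue from cytokine killing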
* marks the source's active call; other numbers are inactive results. The list is not random: actives were taken first. Their share in the collection is about 3.6%.

Results for CCn1c(N2CCN(S(=O)(=O)c3ccc(Cl)cc3)CC2)nc2ccccc21 ?
PfHsp90 yeast 2: 29; T cruzi inh: 88*; HIF act: 0; SKKanGAS inh: -1; CSC inhib: 6; Beta cell apopt: 15

How did CC1Cc2ccccc2N1C(=O)COC(=O)c1ccc([N+](=O)[O-])o1 (stereo not drawn) do in these assays?
PfHsp90 yeast 2: -10; CSC inhib: 19; Beta cell apopt: -3

Results for Cc1oc(-c2ccc(Cl)cc2)nc1CS(=O)CC(=O)NCCN1CCCCCC1 (stereo not drawn) ?
PfHsp90 yeast 2: -3; T cruzi inh: 16; HIF act: 109*; SKKanGAS inh: -1; CSC inhib: 11; Beta cell apopt: -5

Results for COc1cc(OC)c(OC)cc1/C=N/Nc1nc2ccccc2[nH]1 ?
PfHsp90 yeast 2: -2; T cruzi inh: -25; HIF act: 0; SKKanGAS inh: -7; CSC inhib: -15; Beta cell apopt: -3

How did O=C(Cn1ncc(Cl)c(Cl)c1=O)NC1CCCCC1 do in these assays?
PfHsp90 yeast 2: 4; Beta cell apopt: -9

How did O=C(N/N=C/c1ccc([N+](=O)[O-])o1)c1cc2ccccc2o1 do in these assays?
PfHsp90 yeast 2: 3; T cruzi inh: 64*; HIF act: 1; SKKanGAS inh: 1; CSC inhib: 8; Beta cell apopt: 100*

What do the screens show for `COc1cccc(S(=O)(=O)NCc2ccc(C(=O)Nc3cccc(Cl)c3)cc2)c1`?
PfHsp90 yeast 2: -37; HIF act: 0; SKKanGAS inh: 10; CSC inhib: 99*; Beta cell apopt: 10

What do the screens show for `N#C/C(=C\c1cccc2ccccc12)c1nn(-c2ccccc2)c(N)c1C#N`?
T cruzi inh: 39; HIF act: 1; SKKanGAS inh: 18; CSC inhib: 30; Beta cell apopt: 36

How did Cc1sc(NC(=O)Nc2ccccc2)c(C(N)=O)c1C do in these assays?
PfHsp90 yeast 2: -10; T cruzi inh: -9; HIF act: 4; SKKanGAS inh: 5; CSC inhib: 0; Beta cell apopt: -9

What do the screens show for `O=c1c2ccccc2c(-c2ccccc2)nn1Cc1c(Cl)cccc1Cl`?
PfHsp90 yeast 2: -54; T cruzi inh: 38; HIF act: 0; SKKanGAS inh: 75*; CSC inhib: 36; Beta cell apopt: 0

How did O=c1c(-c2c(O)cc(O)c3c2O[C@H](c2ccc(O)cc2)CC3)c(-c2ccc(O)cc2)oc2cc(O)cc(O)c12 do in these assays?
PfHsp90 yeast 2: -21; Beta cell apopt: 2

How did COc1ccc(Br)cc1/C=C/c1ccc2cccc(O)c2n1 do in these assays?
PfHsp90 yeast 2: 4; T cruzi inh: 44; HIF act: 0; SKKanGAS inh: 100*; CSC inhib: 28; Beta cell apopt: 20

What do the screens show for `CCCCCc1cc(=O)oc2c(C(CCN3CCCCC3)c3ccc(OC)cc3)c(OC)cc(OC)c12` (stereo not drawn)?
T cruzi inh: 42; HIF act: -1; SKKanGAS inh: 6; CSC inhib: 97*; Beta cell apopt: 47

How did CC1=CC(C)(C)n2c(O)c(N=N)c3c(C)ccc1c32 do in these assays?
PfHsp90 yeast 2: 1; T cruzi inh: 1; HIF act: -1; SKKanGAS inh: 14; CSC inhib: 6; Beta cell apopt: -5

What do the screens show for `COc1ccc(OC)c(S(=O)(=O)CC(O)COc2ccccc2Cl)c1` (stereo not drawn)?
PfHsp90 yeast 2: 6; T cruzi inh: -10; HIF act: 0; SKKanGAS inh: -15; CSC inhib: 20; Beta cell apopt: 3

Results for Cc1cccc(N2CCN(C(=O)c3ccc(Cl)c(S(=O)(=O)N4CCc5ccccc5C4)c3)CC2)c1C ?
PfHsp90 yeast 2: -21; T cruzi inh: 59*; HIF act: 0; SKKanGAS inh: 14; CSC inhib: 15; Beta cell apopt: 8

Results for Cc1ccc(-n2cc(-c3ccccc3)c3c(=O)[nH]cnc32)cc1 ?
PfHsp90 yeast 2: -49; T cruzi inh: 5; SKKanGAS inh: 5; CSC inhib: -12; Beta cell apopt: -1
